Hits are enriched below; roughly 3% of the tested compounds scored in any of these assays.
S1P3 agonist: agonists of human S1P3 receptor | Q99500 | S1P3 NFAT-BLA reporter cells, agonism, FRET ratio; relative to 1 µM S1P, basal subtracted | activation, % at 4.5 µM | hit rate 0.1% among 60,000 | AID 373;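 active = activation above the screen-wide mean plus 3 SD, cut at about 4.5% in these data, passing the limit was not always enough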
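Measure – % activation relative to 1 µM S1P (100%), per plate · System – stable CHO line with human S1P3, Gα16, NFAT-BLA reporter · Timing – cells plated overnight, compound 4 h 37 °C, substrate 2 h RT · Technique – fluorescent BLA substrate, ex 405 nm, em 460/535 nm ratio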
5HT1E antag: 5-HT1E (human) receptor antagonism; P28566; CHO 5-HT1E Ga15 NFAT-bla reporter, FRET, antagonist; inhibition, % at 6 µM; hit rate 0.99% among 65,000; AID 571;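 active = inhibition above a set limit, the mean inhibition across every tested compound plus 3 SD, cut at about 29% in these data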;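 note: signal is the 460 over 535 nm emission ratio of beta-lactamase substrate; 0% = agonist plus DMSO wells and 100% = wells without agonist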
HTR1A agonist: 5-HT1a (human) receptor agonism | P08908 | CHO 5-HT1a Ga15 NFAT-bla reporter, FRET ratio; 0% basal, 100% maximal reference agonist | activation, % at 10 µM | hit rate 0.56% among 65,000 | AID 567;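 active = activation above the screen-wide mean activation plus 3 SD, cut at about 19% in these data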;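 note: 0% = DMSO wells and 100% = 5-CT at EC100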
S1P1 ag pot: S1P1 (human) agonism or agonism potentiation. P21453. S1P1 CRE-bla cells, forskolin, beta-lactamase FRET, potentiator mode; S1P1 agonist co-added at EC20, 2 nM; 100% = saturating reference agonist, 0% = basal. activation, % at 9.5 µM. hit rate 0.57% among 56,000;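 active = activation above a cutoff set at the mean activation of all tested compounds plus 3 SD, cut at about 54% in these data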;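 note: forskolin at 4 µM as EC80 and the EC20 agonist is SEW2871; 100% = SEW2871 at its EC100 plus forskolin at EC80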
Target sequence (P21453 whole entry, looked up): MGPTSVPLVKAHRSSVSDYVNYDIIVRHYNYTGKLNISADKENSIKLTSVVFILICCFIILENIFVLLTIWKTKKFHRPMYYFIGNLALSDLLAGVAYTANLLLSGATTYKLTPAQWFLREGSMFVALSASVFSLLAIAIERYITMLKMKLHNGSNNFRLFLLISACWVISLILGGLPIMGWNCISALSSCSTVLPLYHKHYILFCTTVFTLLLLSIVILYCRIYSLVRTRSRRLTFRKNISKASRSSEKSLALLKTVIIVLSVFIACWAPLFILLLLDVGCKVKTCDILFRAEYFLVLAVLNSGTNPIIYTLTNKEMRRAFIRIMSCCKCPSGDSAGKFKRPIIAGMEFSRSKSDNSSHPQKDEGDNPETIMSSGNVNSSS
5HT1a antag: 5-HT1a (human) receptor antagonism; P08908; CHO 5-HT1a Ga15 NFAT-bla reporter, antagonist mode; inhibition, % at 10 µM; hit rate 0.68% among 62,000;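 active = inhibition above the mean of all tested compounds plus 3 SD, cut at about 43% in these data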;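 note: receptor stimulated by 5-CT agonist at 100 nM near EC80; beta-lactamase reporter measured by ratiometric fluorescence of a cleavable substrate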
5HT1E ag: activates the human 5-HT1E serotonin receptor; AID 574; activation, % at 6 µM; P28566; CHO 5-HT1E Ga15 NFAT-bla reporter, FRET; 0% DMSO wells, 100% control agonist wells; hit rate 0.69% among 65,000;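 active = activation above a set limit, the screen-wide mean activation plus 3 SD, cut at about 8.5% in these data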;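 note: 100% = positive control agonist at 1 µM giving full maximal response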
* marks the source's active call; other numbers are inactive results; / = no result given.

SMILES	S1P3 agonist	5HT1E antag	HTR1A agonist	S1P1 ag pot	5HT1a antag	5HT1E ag
CCOC(=O)c1c(C)[nH]c(C(=O)COC(=O)c2cnc(C)cn2)c1C	-0.1	-0.3	-0.7	15.2	15.8	0.1
CC(C)(C)c1cc(CNC2CS(=O)(=O)C[C@@H]2O)cc(C(C)(C)C)c1O (some centres not stated)	-0.6	-6.0	0.0	-13.6	-1.0	0.1
Cc1ccc(N(CC2=NCCN2)c2cccc(O)c2)cc1	-2.2	52.2*	/	-11.7	/	-1.8
CCN1CCN(c2nc(-c3cccnc3)nc3ccccc23)CC1	-0.1	6.7	3.7	0.1	-2.6	13.0*
Cc1cc(NC(=O)CSc2nc(-c3cccs3)cc(C(F)(F)F)n2)no1	0.0	59.3*	-2.3	3.8	20.8	-0.1
O=C1NC(Cc2c[nH]c3ccccc23)C(=O)N1CCOc1ccccc1 (configuration not stated)	-0.7	4.2	-2.4	-1.1	6.8	0.3
CCN(CC)CCOc1cccc(C(C)C)c1	-0.2	3.5	-1.0	-12.8	5.8	13.3*
Cc1cc(S(=O)(=O)NCCc2ccccc2)c(C)s1	-0.3	-0.1	-4.0	-10.6	0.3	-1.2
CCCCCCC(=O)c1c(C)[nH]c(C(=O)OCC)c1C	-1.5	36.5*	2.4	-30.9	3.7	0.5
O=C(NCC(c1cccs1)N1CCOCC1)c1ccc(Cl)s1 (configuration not stated)	-1.4	12.3	-2.0	2.3	8.9	-0.1
NC(=O)C1CCN(C(=O)CN2C(=O)c3ccccc3S2(=O)=O)CC1	-0.4	-9.1	-1.7	-13.0	-13.7	0.4
O=C(CCn1ccc2ccccc21)Nc1ccc(N2CCOCC2)cc1	0.4	3.0	-1.6	22.0	-10.6	-0.9
CCn1c(SCC(=O)c2cc(C)n(-c3ccc(C(=O)OC)cc3)c2C)nnc1-c1cccnc1	-0.5	-7.1	1.6	-8.2	-3.8	0.8
O=C1CCCC2=C1C(O)(C(F)(F)F)C(=O)N2Cc1ccccc1 (configuration not stated)	0.2	-9.5	-0.4	-13.3	-2.3	-1.2
CCCCN(CC)Cc1ccc(CNC(=O)Nc2ccc(OC)cc2OC)o1	0.0	5.5	-1.7	2.3	12.9	52.5*
O=C(Nc1ccc(N2CCOCC2)cc1)Nc1ccc2nc(-c3ccco3)c(-c3ccco3)nc2c1	0.0	67.3*	-0.5	/	40.2	0.4
Cc1ccccc1Cn1nc(C)c(NC(=O)c2noc3c2CC(C(C)(C)C)CC3)c1C (configuration not stated)	-0.8	0.1	3.8	7.3	-10.1	0.9
CCC(=O)Nc1ccc(NC(=O)c2cc3ccccc3o2)cc1	-1.2	-0.3	0.8	-10.2	-16.2	-0.7
Cc1ccccc1Cn1cc(NC(=O)c2noc3c2CC(C(C)(C)C)CC3)cn1 (configuration not stated)	-1.2	-2.5	26.0*	-4.9	5.8	2.5
O=C(c1cccc(C(=O)N2CCN(c3ccccc3F)CC2)c1)N1CCN(c2ccccc2F)CC1	-0.3	-4.7	1.2	/	2.6	0.1
Cc1nnc2ccc(Oc3ccc(-c4ccccc4)cc3)nn12	-0.6	8.4	0.2	68.3*	1.4	-0.1
COC(=O)C1=COC(C)C2CN3CCc4c([nH]c5ccccc45)C3CC12 (configuration not stated)	-0.4	4.0	20.3*	-11.9	18.0	3.0
Cc1oc(-c2cccs2)nc1CS(=O)CC(=O)NC1CCCCCC1 (configuration not stated)	-0.9	0.4	-2.3	9.6	8.5	0.5
COc1ccc2sc(C)nc2c1NC(C)=O	-0.6	-2.0	0.4	-1.2	1.1	-0.8
O=C(O)c1ccccc1C(=O)N1CCN(c2cccc(Cl)c2)CC1	0.2	0.8	3.9	12.2	21.1	45.0*
SMILES	S1P3 agonist	5HT1E antag	HTR1A agonist	S1P1 ag pot	5HT1a antag	5HT1E ag
CCn1c(N2CCN(CC(=O)c3ccc(OC)cc3)CC2)nc2ccccc21	0.4	-6.1	3.9	5.2	-8.8	17.8*
CC(=O)c1cc2c(cc1NC(=O)c1cc(C)nn1-c1ccccc1)OCO2	-1.0	9.2	24.4*	-6.3	16.7	0.7
COc1ccccc1-c1noc(-c2ccccc2)n1	-0.3	-6.8	-1.7	24.6	20.3	-1.2
CCc1c(C)sc(NC(=O)c2cc(C3CC3)on2)c1C#N	-0.4	-12.0	-0.1	24.2	-0.3	1.2
CCCC(=O)Nc1cccc(NC(=O)c2ccc3c(c2)OCO3)c1	-0.8	2.7	-1.3	-10.9	5.3	13.7*
CCn1cnc2sc(C(=O)N3CCN(c4ccc(OC)cc4)CC3)c(C)c2c1=O	0.2	5.8	-0.6	-36.6	-13.5	-0.8
O=C(O)c1ccccc1NCN1C(=O)C2CC=C(Cl)CC2C1=O (configuration not stated)	-0.1	-4.5	-1.4	-0.4	-23.4	-0.4
CCOc1ccccc1C(=O)N(Cc1cccs1)C1CCS(=O)(=O)C1 (configuration not stated)	-0.9	-3.6	0.2	-14.2	-2.2	-0.1
O=C(c1ccco1)N1CCN(/C(=N/S(=O)(=O)c2cccs2)c2ccccc2Cl)CC1	0.3	-12.7	29.2*	4.1	-10.2	-0.5
COC(=O)c1cc(Br)c(=O)n(CC(C)C)c1	-0.7	-5.0	0.4	-0.8	0.2	9.5*
O=C(Nc1cccc2cccnc12)c1cccnc1	-0.3	3.0	39.2*	/	3.7	-1.8
c1cc(-c2nnc3sc(C4CCCCC4)nn23)ccn1	0.0	2.0	1.8	21.0	/	16.7*
CCC(=O)N1CCc2cc(Br)cc(S(=O)(=O)N3CCN(c4ccccn4)CC3)c21	/	-5.0	0.1	/	3.0	-0.5
CC(C)NCC(O)COc1cccc2[nH]ccc12 (configuration not stated)	-2.3	-6.9	1.1	6.5	/	8.7*
Cn1c(C(=O)NCCCN2CCCC2=O)cc2c(=O)n3ccccc3nc21	0.6	30.4*	-0.2	2.3	3.1	-0.2
COC(=O)CSc1nnc([C@H](Cc2ccccc2)NC(=O)OC(C)(C)C)o1	0.2	2.5	0.1	-6.5	2.4	-0.7
CCOc1ccc(C(C)=O)cc1N1C(=O)C2C3C=CC(C3)C2C1=O (configuration not stated)	-0.3	7.9	-4.3	-7.7	1.0	-0.4
COc1ccccc1N1CCN(CCc2n[nH]c(=S)n2-c2ccccc2)CC1	-1.5	2.9	2.3	-7.8	69.2*	30.3*
COc1ccccc1CNC(=O)c1nnc(Cc2ccc(Cl)cc2)o1	-1.2	-2.5	19.5*	4.8	-6.6	0.7
CCOC(=O)c1c(C)[nH]c(C(=O)COC(=O)c2oc3ccc(OC)cc3c2C)c1C	0.5	-7.7	-2.0	9.1	-4.9	35.0*
COc1ccccc1-c1n[nH]c(=S)n1-c1ccccc1	-0.9	-5.6	-1.4	-13.9	5.4	-0.7
Cc1ccc(Cn2c(SCc3cccnc3)nc3c2c(=O)n(C)c(=O)n3C)cc1	-1.4	5.3	29.5*	-10.0	4.7	0.4
COc1ccc(-c2cnnn2-c2ccc(NC(=O)c3ccco3)cc2)cc1OC	/	47.0*	0.7	/	7.3	-0.3
